# Data: ChEMBL document CHEMBL4043304, “Synthesis and Evaluation of Hydrogen Peroxide Sensitive Prodrugs of Methotrexate and Aminopterin for the Treatment of Rheumatoid Arthritis” (J Med Chem, 2018)
# Calls of active or inactive are those of the source. The rule behind the calls is not given here.
# What was measured:
# [1] = Prodrug activation in DMSO/PBS mixture assessed as formation of Dimethyl (4-(((2,4-Diaminopteridin-6-yl)methyl)(methyl)amino)-benzoyl)-L-glutamate at 50 uM after <3 hrs in presence of 0.5 mM H2O2 by RP-UPLC-MS method
# Outline: (§1)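 50 µM prodrug in 30% DMSO/PBS pH 7.4 at 37 °C with diclofenac internal standard. Started with H2O2 at 0.5 mM final. Sampled 5 min to 4 h (some compounds to 48 h). RP-UPLC-UV at 306 nm. No-H2O2 control run in parallel. Triplicate.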
# [2] = Kinetic solubility of the compound in DMSO/PBS mixture after 20 hrs by RP-UPLC-UV method; format: physicochemical
# Outline: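 100 µM compound in 1% DMSO/PBS pH 7.4, shaken 20 h at 37 °C. Centrifuged to remove insoluble material; supernatant quantified by RP-UPLC-UV at 306 nm. Triplicate.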
# MCF7 [3] = test: Cytotoxicity against human MCF7 cells assessed as decrease in cell viability after 48 hrs by MTS assay; format: functional, cell-based
# Outline: (§2)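 MCF-7 (DMEM) or NCI-H460 (RPMI), 10% FBS, seeded at 10^4 or 7×10^3 cells/well respectively and attached for 24 h. Exposed to serial compound concentrations for 48 h, then MTS read at 490 nm. DMSO ≤0.4% matched controls. Triplicate. IC50 by non-linear regression.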
# NCI-H460 [4] = test: Cytotoxicity against human NCI-H460 cells assessed as decrease in cell viability after 48 hrs by MTS assay; format: functional, cell-based; outline: as §2
# Mus musculus [5] = test: Antiarthritic activity in collagen-induced DBA/1J mouse arthritis model assessed as decrease in incidence of arthritis at 7 mg/kg, ip administered daily for 2 weeks starting on day 27 post first immunization measured thrice per week during compound dosing relative to control; format: functional, organism-based
# Outline: (§3)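 Male DBA/1J mice (8–9 wk, n = 8/group). Arthritis induced by intradermal tail-base immunization with 100 µg chicken type-II collagen in CFA on day −1, with a 50 µg boost on day 21. Daily i.p. dosing in 2% DMSO/PBS for 14 days from day 27. Blinded scoring three times weekly, 0–15 per limb (max 60). Vehicle group as control. Mann-Whitney test.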
# Mus musculus [6] = test: Antiarthritic activity in collagen-induced DBA/1J mouse arthritis model assessed as reduction of macroscopic score at 7 mg/kg, ip administered daily for 2 weeks starting on day 27 post first immunization measured thrice per week during compound dosing relative to control; format: functional, organism-based; outline: as §3
# Mus musculus [7] = test: Toxicity in collagen-induced DBA/1J mouse arthritis model assessed as decrease in body weight at 7 mg/kg, ip administered daily for 2 weeks starting on day 27 post first immunization measured thrice per week during compound dosing; format: organism-based; settings: in vivo, 336 h
# Outline: (§4)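 CIA in male DBA/1J mice (8–9 wk, n = 8/group) from chicken type-II collagen/CFA immunization (day −1, boost day 21). Daily i.p. dosing in 2% DMSO/PBS for 14 days starting day 27. Body weight recorded three times weekly as a general-health indicator, compared with vehicle. Data are mean ± SEM.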
# [8] = Prodrug activation in DMSO/PBS mixture assessed as formation of aminopterin at 50 uM after <3 hrs in presence of 0.5 mM H2O2 by RP-UPLC-MS method; outline: as §1
# [9] = Half life in human plasma at 20 uM by RP-UPLC-UV method; format: ADME, cell-free
# Outline: (§5)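 Reconstituted lyophilized human or mouse plasma mixed about 1:1 with PBS and pre-warmed to 37 °C. Compound added to 20 µM final. […] Procaine (human) and diltiazem (mouse) as controls.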
# [10] = Prodrug activation in DMSO/PBS mixture assessed as formation of aminopterin at 100 uM after 2 to 48 hrs in presence of 0.25 to 10 mM H2O2 […]
# Mus musculus [11] = test: Toxicity in collagen-induced DBA/1J mouse arthritis model assessed as decrease in body weight at 8.8 mg/kg, ip administered daily for 2 weeks starting on day 27 post first immunization measured thrice per week during compound dosing; format: organism-based; settings: in vivo, 336 h; outline: as §4
# NCI-H460 [12] = test: Cytotoxicity against human NCI-H460 cells assessed as decrease in cell viability preincubated with H2O2 for 24 hrs followed by cell addition measured after 48 hrs by MTS assay; format: functional, cell-based
# Outline: (§6)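 Compound pre-activated at 125 µM with 1.25 mM H2O2 in DMSO:PBS 1:1, 24 h at 21 °C. Then added to MCF-7 or NCI-H460 cells (24 h attached) for 48 h. Final H2O2 <10 µM. MTS read at 490 nm. Triplicate. IC50 by non-linear regression.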
# [13] = Prodrug activation in DMSO/PBS mixture assessed as formation of (S)-dimethyl 2-(4-((2,4-diaminopteridin-6-yl)methylamino)benzamido)pentanedioate at 50 uM measured within 2 hrs in presence of 0.5 mM H2O2 by RP-UPLC-MS method; outline: as §1
# Mus musculus [14] = test: Antiarthritic activity in collagen-induced DBA/1J mouse arthritis model assessed as reduction of macroscopic score at 8.8 mg/kg, ip administered daily for 2 weeks starting on day 27 post first immunization measured thrice per week during compound dosing relative to control; format: functional, organism-based; outline: as §3
# [15] = Half life in mouse plasma at 20 uM by RP-UPLC-UV method; format: ADME, cell-free; outline: as §5
# [16] = Prodrug activation in DMSO/PBS mixture assessed as formation of (S)-2-(4-(((2,4-diaminopteridin-6-yl)methyl)(4-hydroxybenzyl)amino)benzamido)pentanedioic acid at 50 uM measured within 2 hrs in presence of 0.5 mM H2O2 by RP-UPLC-MS method; outline: as §1
# [17] = Half life in SIF by RP-UPLC-UV method; format: physicochemical
# Outline: (§7)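 SGF or SIF (SIF adjusted to pH 7.5) dosed from a 10 mM DMSO stock. Incubated at 37 °C and sampled at 0, 1, 2, 4 and 24 h. Run in triplicate.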
# [18] = Half life in SGF by RP-UPLC-UV method; format: physicochemical; outline: as §7
# [19] = Prodrug activation in DMSO/PBS mixture assessed as formation of aminopterin at 50 uM measured within 2 hrs in presence of 0.5 mM H2O2 by RP-UPLC-MS method; outline: as §1
# [20] = Chemical stability in PBS/DMSO mixture at pH 7.4 after 24 hrs by RP-UPLC-UV method; format: physicochemical; settings: read-out: Stability
# [21] = Metabolic stability in mouse plasma at 20 uM after 8 hrs by RP-UPLC-UV method; format: ADME, cell-free; settings: read-out: Stability; outline: as §5
# [22] = Half life in PBS/DMSO mixture at pH 7.4 by RP-UPLC-UV method; format: physicochemical
# [23] = Metabolic stability in human plasma at 20 uM after 24 hrs by RP-UPLC-UV method; format: ADME, cell-free; settings: read-out: Stability; outline: as §5
# [24] = Intrinsic clearance in human liver microsomes at 10 uM after 5 to 60 mins by RP-UPLC-UV method; format: ADME, microsome; settings: read-out: CLH
# Outline: (§8)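 Pooled male liver microsomes (human, or CD-1 mouse) in PBS at 37 °C with 10 µM compound. Reaction started with NADPH. Aliquots taken 0–60 min (mouse also 120 and 240 min) and quenched with cold MeCN/diclofenac. Read by RP-UPLC-UV, ln[C] vs time, first order. No-NADPH control run; verapamil (human) or diphenhydramine (mouse) as reference.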
# Mus musculus [25] = test: Antiarthritic activity in collagen-induced DBA/1J mouse arthritis model assessed as decrease in incidence of arthritis at 8.8 mg/kg, ip administered daily for 2 weeks starting on day 27 post first immunization measured thrice per week during compound dosing relative to control; format: functional, organism-based; outline: as §3
# MCF7 [26] = test: Cytotoxicity against human MCF7 cells assessed as decrease in cell viability preincubated with H2O2 for 24 hrs followed by cell addition measured after 48 hrs by MTS assay; format: functional, cell-based; outline: as §6
# [27] = Intrinsic clearance in CD1 mouse liver microsomes at 10 uM after 5 to 240 mins by RP-UPLC-UV method; format: ADME, microsome; settings: read-out: CLH; outline: as §8
# Mus musculus [28] = test: Toxicity in collagen-induced DBA/1J mouse arthritis model assessed as decrease in body weight at 6.8 mg/kg, ip administered daily for 2 weeks starting on day 27 post first immunization measured up to day 33; format: organism-based; settings: in vivo, 336 h
# Outline: (§9)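 Male DBA/1J mice, 8–9 weeks. CIA induced by intradermal/subcutaneous tail-base immunization with 100 µg chicken type-II collagen in CFA on day -1, boosted with 50 µg on day 21. From day 27, i.p. dosing once daily for 14 days in 2% DMSO/PBS vehicle, n = 8 per group. Three times weekly, blinded limb scoring (0–15 per limb, max 60) and body weight. Reported as mean ± SEM; one-tailed Mann-Whitney test.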
# Mus musculus [29] = test: Antiarthritic activity in collagen-induced DBA/1J mouse arthritis model assessed as reduction of macroscopic score at 6.8 mg/kg, ip administered daily for 2 weeks starting on day 27 post first immunization measured thrice per week during compound dosing relative to control; format: functional, organism-based; outline: as §9
# Mus musculus [30] = test: Antiarthritic activity in collagen-induced DBA/1J mouse arthritis model assessed as decrease in incidence of arthritis at 6.8 mg/kg, ip administered daily for 2 weeks starting on day 27 post first immunization measured thrice per week during compound dosing relative to control; format: functional, organism-based; outline: as §9
# [31] = Prodrug activation in DMSO/PBS mixture assessed as formation of (S)-dimethyl 2-(4-(((2,4-diaminopteridin-6-yl)methyl)(4-hydroxybenzyl)amino)benzamido)pentanedioate at 50 uM measured within 2 hrs in presence of 0.5 mM H2O2 by RP-UPLC-MS method; outline: as §1
# [32] = Prodrug activation in DMSO/PBS mixture assessed as formation of (S)-dimethyl 2-(4-((2,4-diaminopteridin-6-yl)methylamino)benzamido)pentanedioate at 50 uM after 2 hrs in presence of 0.5 mM H2O2 by RP-UPLC-MS method
structure (smiles),measurement,setting,value
COC(=O)CC[C@H](NC(=O)c1ccc(N(C)Cc2cnc3nc(N)nc(NC(=O)OCc4ccc(B(O)O)c(C)c4)c3n2)cc1)C(=O)OC,Drug metabolism,[1],> 95%
COC(=O)CC[C@H](NC(=O)c1ccc(N(C)Cc2cnc3nc(N)nc(NC(=O)OCc4ccc(B(O)O)cc4)c3n2)cc1)C(=O)OC,Drug metabolism,[1],> 95%
same,solubility kinetic at 20 h,[2]; read-out: Kinetic_solubility,3 µM
CN(Cc1cnc2nc(N)nc(N)c2n1)c1ccc(C(=O)N[C@@H](CCC(=O)O)C(=O)O)cc1 [METHOTREXATE],Activity,MCF7 [3],Active
same,Activity,NCI-H460 [4],Active
same,solubility kinetic at 20 h,[2]; read-out: Kinetic_solubility,2140 µM
same,Activity,Mus musculus [5],Active
same,Activity,Mus musculus [6],Active
same,Activity,Mus musculus [7],Toxic
Nc1nc(N)c2nc(CN(Cc3ccc(B(O)O)cc3)c3ccc(C(=O)N[C@@H](CCC(=O)O)C(=O)O)cc3)cnc2n1,Activity,MCF7 [3],inactive
same,Activity,NCI-H460 [4],inactive
same,Drug metabolism,[8],Metabolite detected
same,half-life at 20 µM,[9],2.33 days
same,Drug metabolism,[10],Metabolite detected
same,solubility kinetic at 20 h,[2]; read-out: Kinetic_solubility,83 µM
same,Activity,Mus musculus [11],Non-Toxic
same,Activity,NCI-H460 [12],Active
same,Drug metabolism,[13],Metabolite not detected
same,Activity,Mus musculus [14],Active
same,half-life at 20 µM,[15],2.62 days
same,Drug metabolism,[16],Metabolite detected
same,half-life,[17],36.1 days
same,half-life,[18],32.1 days
same,Drug metabolism,[19],Metabolite not detected
same,remaining at 24 h,[20],> 90%
same,"remaining at 8 h, 20 µM",[21],91%
same,half-life,[22],24 days
same,"remaining at 24 h, 20 µM",[23],82%
same,microsomal CLint at 10 µM,[24],1.2 µL/min/mg
same,Activity,Mus musculus [25],Active
same,Activity,MCF7 [26],Active
same,microsomal CLint at 10 µM,[27],2.6 µL/min/mg
Nc1nc(N)c2nc(CNc3ccc(C(=O)N[C@@H](CCC(=O)O)C(=O)O)cc3)cnc2n1 [AMINOPTERIN],Activity,MCF7 [3],Active
same,Activity,NCI-H460 [4],Active
same,solubility kinetic at 20 h,[2]; read-out: Kinetic_solubility,> 1000 µM
same,Activity,Mus musculus [28],Toxic
same,Activity,Mus musculus [29],Active
same,Activity,Mus musculus [30],Active
COC(=O)CC[C@H](NC(=O)c1ccc(N(C)Cc2cnc3nc(N)nc(NC(=O)OCc4ccc(B(O)O)c(F)c4)c3n2)cc1)C(=O)OC,Drug metabolism,[1],> 95%
same,solubility kinetic at 20 h,[2],4.6 µM
COC(=O)CC[C@H](NC(=O)c1ccc(N(Cc2ccc(B(O)O)cc2)Cc2cnc3nc(N)nc(N)c3n2)cc1)C(=O)OC,solubility kinetic at 20 h,[2]; read-out: Kinetic_solubility,4.1 µM
same,Drug metabolism,[13],Metabolite not detected
same,Drug metabolism,[31],Metabolite detected
same,Drug metabolism,[32],Metabolite detected
same,Drug metabolism,[19],Metabolite not detected
